Data set [1] in a line: melting temperature; fluorescence melt of hairpins on a sequencing array, two-state fit, raised by 9.35 °C to match UV melts. Conditions: sodium 0.088 M. The gist of the method: (§1)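 Hairpins were imaged by Cy3 fluorescence on a sequenced MiSeq flow cell with annealed Cy3 and quencher oligos, in 50 mM Na-HEPES pH 8.0, 25 mM NaCl, in 2.5 °C steps up to 60 °C. Bootstrapped two-state fits of normalised signals gave melting temperature and folding enthalpy. Four replicates were combined by inverse variance, and fitted temperatures were raised by 9.35 °C to match UV melts.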

The nature of data set [2]: folding enthalpy; higher = less favourable; fluorescence melt of hairpins on a sequencing array, two-state fit. Particulars: sodium 0.088 M. In short, it runs like this: as §1

Take GCTGTCGAAAGACTGAGC ((((((....)))..))): the Tm in data set [1] was 43 °C. Moreover, the folding enthalpy in data set [2] is -18.5 kcal/mol.
GCTGTCGGAAACGACAAC (.(((((....))))).): the Tm in data set [1] was 40.9 °C. For the same sequence, the folding enthalpy in data set [2] was -12.9 kcal/mol.
For GCTGTCGGAAACGATAGC (((.(((....))).))), in that order: 53.4 °C and -57.3 kcal/mol.
For GCTGTCGGAAACGGTAGC (((..((....))..))), the Tm in data set [1] is 41.8 °C. In addition, the folding enthalpy in data set [2] is -28.9 kcal/mol.
GCTGTCTCGAAAGAGAGC (((..(((....)))))): in data set [1], the Tm came to 38.3 °C. The folding enthalpy in data set [2] was -15.5 kcal/mol.
GCTGTGAAAACAGC (((((....))))): the Tm in data set [1] was determined as 63.3 °C. Besides, the folding enthalpy in data set [2] was -30.2 kcal/mol.
Regarding GCTGTGACGAAAGTCAGC (((..(((....)))))), the Tm in data set [1] is 47 °C. The folding enthalpy in data set [2] is -15.1 kcal/mol.
Turning to GCTGTGCGAAAGCAACGC ((..(((....)))..)), the Tm in data set [1] stood at 49.9 °C. Besides, in data set [2], the folding enthalpy is -13.7 kcal/mol.
For GCTGTGCGAAAGCAGCGC ((..(((....)))..)), the Tm in data set [1] was 57.1 °C. For the same sequence, the folding enthalpy in data set [2] was -21 kcal/mol.
The matching figures for GCTGTGCGAAAGCAGGGC ((..(((....)))..)): 50.3 °C and -21.1 kcal/mol.
With GCTGTGCGAAAGCCCAGC ((((.((....)).)))), in data set [1], the Tm amounted to 61.8 °C. In data set [2], the folding enthalpy was -28.1 kcal/mol.
The matching figures for GCTGTGCGAAAGCCCCGC ((.(.((....)).).)): 31.1 °C and -12.5 kcal/mol.
For GCTGTGCGAAAGCGTAGC (((..((....))..))), in that order: 49.5 °C and -17.6 kcal/mol.
Consider GCTGTGCGAAAGCTCAGC ((((.((....)).)))), for which, in data set [1], the Tm stood at 68 °C. Moreover, the folding enthalpy in data set [2] is -36.8 kcal/mol.
Turning to GCTGTGCGAAAGCTCTGC ((.(.((....)).).)), the Tm in data set [1] is 44.6 °C. For the same sequence, in data set [2], the folding enthalpy was -22.1 kcal/mol.
With GCTGTGCGAAAGCTTAGC (((..((....))..))), in data set [1], the Tm was found to be 41.9 °C. Also, the folding enthalpy in data set [2] is -22.5 kcal/mol.
With GCTGTGGGAAACTACAGC (((((.(....).))))), the Tm in data set [1] amounted to 53.1 °C. Further, the folding enthalpy in data set [2] was -41.4 kcal/mol.
With GCTGTTACGAAAGTAAGC (((..(((....)))))), in data set [1], the Tm turned out to be 37.8 °C. Besides, the folding enthalpy in data set [2] was -21.1 kcal/mol.
Take GCTGTTCGAAAGAAAGC (((.(((....)))))): the Tm in data set [1] turned out to be 36.7 °C. Further, in data set [2], the folding enthalpy is -15.6 kcal/mol.
Regarding GCTGTTGGAAACAACAGC (((((((....))))))), the Tm in data set [1] was found to be 67.1 °C. Also, the folding enthalpy in data set [2] was -44.5 kcal/mol.
With GCTGTTGGAAACGATAGC (((.(.(....).).))), the Tm in data set [1] stood at 32 °C. Besides, the folding enthalpy in data set [2] is -20.9 kcal/mol.
On to GCTGTTTCGAAAGAAAGC (((..(((....)))))), for which the Tm in data set [1] came out at 27.6 °C. Further, the folding enthalpy in data set [2] is -15.7 kcal/mol.
For GCTTAAGGAAACTTAAGC (((((((....))))))), in data set [1], the Tm came to 53.2 °C. The folding enthalpy in data set [2] is -39.6 kcal/mol.
As to GCTTAATCGAAAGATAGC (((..(((....)))))), the Tm in data set [1] is 30.8 °C. In addition, the folding enthalpy in data set [2] was -16.4 kcal/mol.
The matching figures for GCTTACCGAAAGGTTAGC (((.(((....))).))): 52.8 °C and -35 kcal/mol.
Consider GCTTACGAAAGTAACAGC ((((((....)))..))), for which, in data set [1], the Tm turned out to be 37 °C. In data set [2], the folding enthalpy was -16.2 kcal/mol.
In the case of GCTTACGAAAGTAAGAGC ((((((....)))..))), in data set [1], the Tm was determined as 45.4 °C. Moreover, the folding enthalpy in data set [2] was -18.5 kcal/mol.
For the sequence GCTTACGAAAGTAATAGC ((((((....)))..))), the Tm in data set [1] is 38.6 °C. For the same sequence, the folding enthalpy in data set [2] was -17.8 kcal/mol.
The matching figures for GCTTACGAAAGTACAGC ((((((....))).))): 41.4 °C and -23.4 kcal/mol.
The matching figures for GCTTACGAAAGTAGTAGC ((((((....)))..))): 34.8 °C and -27.9 kcal/mol.
As for GCTTAGAAATAAGC (((((....))))), in data set [1], the Tm worked out at 40.5 °C. The folding enthalpy in data set [2] was -18 kcal/mol.
Consider GCTTAGACGAAAGTCAGC (((..(((....)))))), for which the Tm in data set [1] worked out at 41.6 °C. Besides, in data set [2], the folding enthalpy is -18.2 kcal/mol.
Turning to GCTTAGCCGAAAGGCAGC (((..(((....)))))), the Tm in data set [1] is 45.5 °C. Moreover, the folding enthalpy in data set [2] is -16.4 kcal/mol.
For GCTTAGCGAAAGCAAAGC ((((.((....)).)))), the Tm in data set [1] amounted to 59.8 °C. For the same sequence, the folding enthalpy in data set [2] is -23.6 kcal/mol.
For the sequence GCTTAGCGAAAGCAGAGC (((..((....))..))), the Tm in data set [1] came to 50 °C. Moreover, the folding enthalpy in data set [2] is -19 kcal/mol.
Turning to GCTTAGCGAAAGCCAAGC ((((.((....)).)))), in data set [1], the Tm was determined as 53.5 °C. Further, the folding enthalpy in data set [2] is -22.1 kcal/mol.
The matching figures for GCTTAGCGAAAGCTATGC ((.((((....)))).)): 59.5 °C and -26.6 kcal/mol.
With GCTTAGCGAAAGCTTAGC (((.(((....))).))), the Tm in data set [1] stood at 51.9 °C. The folding enthalpy in data set [2] was -43.1 kcal/mol.
For the sequence GCTTAGGAAACTAAGC ((((((....)))))), the Tm in data set [1] was 52.7 °C. Besides, the folding enthalpy in data set [2] was -31.7 kcal/mol.
As to GCTTAGGGAAACCCAAGC ((((.((....)).)))), the Tm in data set [1] came to 44 °C. In addition, the folding enthalpy in data set [2] was -26.7 kcal/mol.
In the case of GCTTAGGGAAACCTAAGC (((((((....))))))), the Tm in data set [1] is 59.8 °C. Besides, the folding enthalpy in data set [2] was -34 kcal/mol.
In the case of GCTTATCCGAAAGGAAGC (((..(((....)))))), the Tm in data set [1] came out at 34.3 °C. Further, the folding enthalpy in data set [2] is -15.5 kcal/mol.
For GCTTATCGAAAGATAGC (((.(((....)))))), the Tm in data set [1] is 43.4 °C. Further, the folding enthalpy in data set [2] is -27.5 kcal/mol.
Consider GCTTATGGAAACATAGGC ((.((((....)))).)), for which, in data set [1], the Tm amounted to 41.6 °C. In addition, in data set [2], the folding enthalpy is -32.8 kcal/mol.
Regarding GCTTCACGAAAGTGCAGC (((.(((....))).))), the Tm in data set [1] is 51.6 °C. In data set [2], the folding enthalpy was -27.7 kcal/mol.
With GCTTCACGAAAGTGTAGC (((.(((....))).))), the Tm in data set [1] is 53.8 °C. The folding enthalpy in data set [2] was -30.2 kcal/mol.
Turning to GCTTCAGCGAAAGCTAGC (((..(((....)))))), in data set [1], the Tm is 41.2 °C. For the same sequence, the folding enthalpy in data set [2] was -9.89 kcal/mol.
For GCTTCAGGAAACTAAAGC ((((.((....)).)))), the Tm in data set [1] came out at 28.7 °C. For the same sequence, the folding enthalpy in data set [2] was -26.3 kcal/mol.
The matching figures for GCTTCCACGAAAGTGAGC (((..(((....)))))): 33.7 °C and -12.3 kcal/mol.
GCTTCCGAAAGGAACAGC ((((((....)))..))): in data set [1], the Tm stood at 38.3 °C. The folding enthalpy in data set [2] was -15.1 kcal/mol.
For GCTTCCGAAAGGACAAGC ((((((....)))..))), in that order: 38.5 °C and -24.2 kcal/mol.
Turning to GCTTCCGAAAGGACGAGC ((((((....)))..))), the Tm in data set [1] was found to be 37.6 °C. Also, the folding enthalpy in data set [2] is -18.8 kcal/mol.
Turning to GCTTCCGAAAGGAGGAGC ((((((....)))..))), in data set [1], the Tm came out at 39.1 °C. For the same sequence, in data set [2], the folding enthalpy is -21 kcal/mol.
For the sequence GCTTCCGAAAGGATTAGC ((((((....)))..))), the Tm in data set [1] was determined as 38.3 °C. Moreover, in data set [2], the folding enthalpy was -23.2 kcal/mol.
With GCTTCCGGAAACGGAGGC ((.((((....)))).)), the Tm in data set [1] is 54.6 °C. For the same sequence, the folding enthalpy in data set [2] was -36.4 kcal/mol.
The matching figures for GCTTCGACGAAAGTCAGC (((..(((....)))))): 33.5 °C and -13.1 kcal/mol.
GCTTCGCCGAAAGGCAGC (((..(((....)))))): the Tm in data set [1] amounted to 40.9 °C. The folding enthalpy in data set [2] was -10.4 kcal/mol.
As for GCTTCGCGAAAGCATAGC (((..((....))..))), the Tm in data set [1] is 36.3 °C. In data set [2], the folding enthalpy is -14.5 kcal/mol.
As for GCTTCGCGAAAGCCATGC ((.(.((....)).).)), the Tm in data set [1] stood at 34.6 °C. Also, the folding enthalpy in data set [2] is -9.05 kcal/mol.
As for GCTTCGCGAAAGCCCAGC (((..((....))..))), the Tm in data set [1] was found to be 31.2 °C. In addition, the folding enthalpy in data set [2] was -7.98 kcal/mol.
For GCTTCGCGAAAGCGATGC ((.((((....)))).)), in that order: 65.7 °C and -17.4 kcal/mol.
For the sequence GCTTCGCGAAAGCGTAGC (((.(((....))).))), the Tm in data set [1] was determined as 55.7 °C. The folding enthalpy in data set [2] is -42.6 kcal/mol.
With GCTTCGGGAAACCGAAAC (.(((((....))))).), in data set [1], the Tm was 40.2 °C. For the same sequence, the folding enthalpy in data set [2] was -15.4 kcal/mol.
For GCTTCTCGAAAGAGCAGC (((.(((....))).))), in that order: 46.8 °C and -24 kcal/mol.
Turning to GCTTCTGGAAACGGAAGC (((((.(....).))))), the Tm in data set [1] is 51.6 °C. In data set [2], the folding enthalpy was -46.4 kcal/mol.
As for GCTTGAGAAATCAAGC ((((((....)))))), the Tm in data set [1] was determined as 55.8 °C. For the same sequence, in data set [2], the folding enthalpy is -35.3 kcal/mol.
Regarding GCTTGAGCGAAAGCTAGC (((..(((....)))))), the Tm in data set [1] is 47.8 °C. For the same sequence, in data set [2], the folding enthalpy was -13.9 kcal/mol.
Consider GCTTGAGGAAACTCAAGC (((((((....))))))), for which the Tm in data set [1] is 62.8 °C. Moreover, in data set [2], the folding enthalpy is -41.9 kcal/mol.
As to GCTTGAGGAAACTCAGGC ((.((((....)))).)), the Tm in data set [1] was 47.6 °C. Besides, the folding enthalpy in data set [2] was -32.9 kcal/mol.
Turning to GCTTGCCCGAAAGGGAGC (((..(((....)))))), the Tm in data set [1] was determined as 48.1 °C. Also, the folding enthalpy in data set [2] is -14.7 kcal/mol.
GCTTGCGAAAGCAAAAGC ((((((....)))..))): the Tm in data set [1] is 52.8 °C. Also, in data set [2], the folding enthalpy is -17.8 kcal/mol.
Consider GCTTGCGAAAGCAGCAGC ((((((....)))..))), for which, in data set [1], the Tm came to 46.4 °C. The folding enthalpy in data set [2] was -11.4 kcal/mol.
In the case of GCTTGCGGAAACACAAGC (((((.(....).))))), the Tm in data set [1] came to 46.8 °C. For the same sequence, the folding enthalpy in data set [2] is -23.6 kcal/mol.
